Here are results for eleven molecules from article PMC2872922 (Journal of medicinal chemistry, 2010).

The nature of data set [1]: Brain and plasma levels 1 h after i.p. administration. It is filed as in vivo. The conditions noted are these: female, B6C3F1, mouse, brain, ip, 5 mg/kg, Brain level, mice, 5 mg/kg i.p. The procedure, abridged: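 Two-month-old female B6C3F1 mice, three per compound, given test compound 5 mg/kg i.p. and sampled at 1 h. Brain hemispheres were homogenised in 10 mM ammonium acetate pH 5.7 (1:2 w/v), and plasma was collected on EDTA. Samples were acetonitrile-extracted and quantified by LC-MS/MS (MRM, positive ESI) against spiked brain/plasma standards (4–4000 ng/mL) using a 1/x-weighted linear fit and triplicate injections.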

Data set [2] is described as follows: Brain and plasma levels after oral administration. It counts as in vivo. The conditions noted are these: mice, oral gavage 5 mg/Kg. Put shortly:
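Female B6C3F1 mice, two months old, were dosed with test compound at 5 mg/kg by oral gavage. Brain homogenate (10 mM ammonium acetate pH 5.7, 1:2 w/v) and EDTA plasma were extracted with acetonitrile. Levels were measured by LC-MS/MS with MRM detection, quantified from matrix-matched standard curves (4–4000 ng/mL) by 1/x-weighted linear regression on the mean of triplicate injections.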

Data set [3] concerns the target K18 tau fragment bearing the P301L mutation (K18PL) (Homo sapiens, UniProt P10636, P618L). Kind of data set: Heparin-induced tau K18PL fibrillization assay monitored by thioflavine-T. It is filed as biochemical.
For data set [4] the following is noted: Phase 2 study, 321 patients with mild or moderate AD; cited from earlier work.
In data set [5] the target is tau40-promoted MT-polymerization (tubulin) (Homo sapiens, UniProt P10636). Kind of data set: MT-assembly. It is filed as biochemical. The conditions noted are these: 50 μM compound, 30 μM tubulin, 20 μM tau40. Put shortly:
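Wild-type full-length human tau40 (2N4R) was preincubated with test compound for 120 min at room temperature in RAB (100 mM MES pH 6.9, 1 mM […], 0.5 mM MgSO4). Bovine brain tubulin and GTP were then added. Final concentrations were 30 μM tubulin, 20 μM tau, 50 μM compound and 2 mM GTP, with a DMSO control. Polymerisation was followed at 37 °C by A340 every minute for 45 min.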

The term IC50 denotes the concentration that inhibits the measured activity by half.

Structures are written as SMILES. Some results are limits rather than exact numbers.

Sequence of tau40-promoted MT-polymerization (tubulin) (P10636 1-441 isoform P10636-8): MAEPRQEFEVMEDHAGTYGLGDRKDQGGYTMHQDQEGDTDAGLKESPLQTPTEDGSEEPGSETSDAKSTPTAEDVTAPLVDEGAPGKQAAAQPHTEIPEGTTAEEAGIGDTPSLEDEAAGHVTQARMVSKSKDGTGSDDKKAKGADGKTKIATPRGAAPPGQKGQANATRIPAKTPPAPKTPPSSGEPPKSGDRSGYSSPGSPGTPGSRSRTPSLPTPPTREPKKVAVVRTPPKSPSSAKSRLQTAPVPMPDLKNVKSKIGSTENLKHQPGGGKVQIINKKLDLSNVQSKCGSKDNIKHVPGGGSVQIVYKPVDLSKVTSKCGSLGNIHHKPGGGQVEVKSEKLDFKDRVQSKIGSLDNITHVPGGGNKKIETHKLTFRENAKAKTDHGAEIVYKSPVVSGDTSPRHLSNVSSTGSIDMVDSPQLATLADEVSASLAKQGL
Sequence of K18 tau fragment bearing the P301L mutation (K18PL) (P10636 561-689 P618L): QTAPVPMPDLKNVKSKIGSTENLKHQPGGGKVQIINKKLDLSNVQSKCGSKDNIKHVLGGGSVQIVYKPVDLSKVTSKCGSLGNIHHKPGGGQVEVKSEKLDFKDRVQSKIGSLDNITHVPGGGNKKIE

`Nc1scc2c(C(=O)NC3CC3)nn(-c3ccc(Cl)cc3)c(=O)c12` [Compound 16, 5-Amino-3-(4-chlorophenyl)-N-cyclopropyl-4-oxo-3,4-dihydrothieno[3,4-d]pyridazine-1-carboxamide]: in data set [1], the concentration at 1 h was greater than 800 ng/g. The “Brain concentration after oral administration” value in data set [2] was “significant concentrations”. In data set [3], the IC50 is 8.1 ± 5.7 µM.

`CN(C)C(=O)c1nn(-c2ccc(Cl)cc2)c(=O)c2c(N)scc12` [Compound 17, 5-Amino-3-(4-chlorophenyl)-N,N-dimethyl-4-oxo-3,4-dihydrothieno[3,4-d]pyridazine-1-carboxamide]: in data set [3], half-maximal inhibition (IC50) required 20.5 ± 13.6 µM.

As to `CCNC(=O)c1nn(-c2ccc(Cl)cc2)c(=O)c2c(N)scc12` [Compound 14, 5-Amino-3-(4-chlorophenyl)-N-ethyl-4-oxo-3,4-dihydrothieno[3,4-d]pyridazine-1-carboxamide], in data set [1], the concentration at 1 h is greater than 800 ng/g. In data set [3], this molecule showed an IC50 of 6.9 ± 3.4 µM.

With `CN(C)c1ccc2nc3ccc(=[N+](C)C)cc-3sc2c1` [methylene blue], the “Cognitive decline compared to placebo” value in data set [4] is recorded as “significant reduction in cognitive decline”.

With `Nc1scc2c(C(=O)O)nn(-c3ccc(Cl)cc3)c(=O)c12` [Compound 11, 5-Amino-3-(4-chlorophenyl)-4-oxo-3,4-dihydrothieno[3,4-d]pyridazine-1-carboxylic acid], the “Interference with the normal MT-stabilizing function of tau” value (“Interference” for short) in data set [5] is reported as “did not appear to interfere”. Also, the IC50 in data set [3] was found to be 5.4 ± 2.3 µM.

Turning to `CC(C)NC(=O)c1nn(-c2ccc(Cl)cc2)c(=O)c2c(N)scc12` [Compound 15, 5-Amino-3-(4-chlorophenyl)-N-isopropyl-4-oxo-3,4-dihydrothieno[3,4-d]pyridazine-1-carboxamide], the concentration at 1 h in data set [1] was greater than 800 ng/g. Moreover, the “Brain concentration after oral administration” value in data set [2] is recorded as “significant concentrations”. The molecule also returned an IC50 in data set [3] of 5.9 ± 4.7 µM.

For `CCOC(=O)c1nn(-c2ccc(Cl)cc2)c(=O)c2c(N)scc12` [Compound 8, Ethyl 5-amino-3-(4-chlorophenyl)-4-oxo-3,4-dihydrothieno[3,4-d]pyridazine-1-carboxylate], the “Interference” value in data set [5] is “did not appear to interfere”. This molecule showed an IC50 in data set [3] of 3.8 ± 1.6 µM.

For the molecule `CCN(C)C(=O)c1nn(-c2ccc(Cl)cc2)c(=O)c2c(N)scc12` [Compound 18, 5-Amino-3-(4-chlorophenyl)-N-ethyl-N-methyl-4-oxo-3,4-dihydrothieno[3,4-d]pyridazine-1-carboxamide], the IC50 in data set [3] came out at 32 ± 4.1 µM.

With `CC(C)OC(=O)c1nn(-c2ccc(Cl)cc2)c(=O)c2c(N)scc12` [Compound 10, Isopropyl 5-amino-3-(4-chlorophenyl)-4-oxo-3,4-dihydrothieno[3,4-d]pyridazine-1-carboxylate], the “Interference” value in data set [5] was “did not appear to interfere”. Moreover, the IC50 in data set [3] was determined as 1.6 ± 1.1 µM.

The molecule `CC(C)NC(=O)c1nn(-c2ccc(Br)cc2)c(=O)c2c(N)scc12` [Compound 19, 5-Amino-3-(4-bromophenyl)-N-isopropyl-4-oxo-3,4-dihydrothieno[3,4-d]pyridazine-1-carboxamide] showed an IC50 in data set [3] of 3.1 ± 0.6 µM.

In turn, `CNC(=O)c1nn(-c2ccc(Cl)cc2)c(=O)c2c(N)scc12` [Compound 13, 5-Amino-3-(4-chlorophenyl)-N-methyl-4-oxo-3,4-dihydrothieno[3,4-d]pyridazine-1-carboxamide] displayed an IC50 in data set [3] of 21.7 ± 16 µM.
